Measured values as given in ChEMBL document CHEMBL1129059, “Antitumor properties of some 2-[(dimethylamino)methyl]phenylgold(III) complexes” (J Med Chem, 1996).
Where “and” joins values, the source holds several entries; their conditions need not be identical. Equal values may be shown once. Blank lines part the entries; values can stand above or below the substance they belong to.

How the values were obtained:
SK-OV-3 [1] = test: Compound was tested for in vitro growth inhibition of primary panel tumor cell lines SK-OV-3; format: functional, cell-based, Homo sapiens
Method in brief: (§1)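 Primary-panel lines kept in L15, RPMI 1640 plus pyruvate, or MEM, each with 10% FBS. Cells were seeded at 5×10^4–10^5 cells/mL, preincubated 24 h, then exposed 4 h to 0–200 μg/mL from a 2 mg/mL stock in 10% DMA/PBS. After washout and 72 h further growth, cells were read by SRB. IC50 was the concentration giving 50% survival versus untreated controls.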

HX62 cell line = test: Compound was tested for in vitro growth inhibition of Ovarian carcinoma cell line panel HX62; format: functional, cell-based, Homo sapiens
Method in brief: (§2)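 Ovarian lines grown as monolayers in DMEM with 10% FBS, insulin, hydrocortisone and L-glutamine under 6% CO2. Cells were seeded at 3–5 × 10³/well and left to attach overnight. Compounds were freshly dissolved in DMA or water and applied for 96 h in quadruplicate wells. Growth was measured by SRB and reported as IC50.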

SW 1116 = test: Compound was tested for in vitro growth inhibition of primary panel tumor cell line SW1116; format: functional, cell-based, Homo sapiens; method in brief: as §1
CH1 [2] = test: Compound was tested for in vitro growth inhibition of Ovarian carcinoma cell line panel CH1; format: functional, cell-based; method in brief: as §2
A2780 [3] = test: Compound was tested for in vitro growth inhibition of Ovarian carcinoma cell line panel A2780; format: functional, cell-based, Homo sapiens; method in brief: as §2
SK-OV-3 [4] = test: Compound was tested for in vitro growth inhibition of Ovarian carcinoma cell line panel SK-OV-3; format: functional, cell-based, Homo sapiens; method in brief: as §2
A2780 [5] = test: Compound was tested for in vitro growth inhibition of Ovarian carcinoma cell line panel A2780-R; format: functional, cell-based, Homo sapiens; method in brief: as §2
[6] = Solubility at 25 degrees Celsius in water; format: physicochemical; conditions: buffer
Method in brief: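 5–10 mg sample was tumbled in 5.0 mL water at 25 °C for 24 h and filtered. The solution was diluted as needed and gold was quantified with 1 ppm indium as internal standard.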

[7] = Solubility at 25 degrees Celsius in 1-Octanol; format: physicochemical
Method in brief: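 A sample was tumbled in 1-octanol at 25 °C for 24 h and filtered. An aliquot was evaporated and the residue taken up in dilute aqua regia. Gold content was determined as for the aqueous samples, with indium as internal standard.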

SW-620 [8] = test: Compound was tested for in vitro growth inhibition of primary panel tumor cell lines SW620; format: functional, cell-based, Homo sapiens; method in brief: as §1
HT-29 = test: Compound was tested for in vitro growth inhibition of primary panel tumor cell line HT-29/219; format: functional, cell-based, Homo sapiens; method in brief: as §1
CH1 [9] = test: Compound was tested for in vitro growth inhibition of Ovarian carcinoma cell line panel CH1-R; format: functional, cell-based; method in brief: as §2
ZR-75-1 = test: Compound was tested for in vitro growth inhibition of primary panel tumor cell line ZR-75-1; format: functional, cell-based, Homo sapiens; method in brief: as §1
HT-1376 = test: Compound was tested for in vitro growth inhibition of primary panel tumor cell line HT1376; format: functional, cell-based, Homo sapiens; method in brief: as §1
SW-620 [10] = test: Compound was tested for in vitro growth inhibition of primary panel tumor cell line SW620; format: functional, cell-based, Homo sapiens; method in brief: as §1
SK-OV-3 [11] = test: Compound was tested for in vitro growth inhibition of primary panel tumor cell line SK-OV-3; format: functional, cell-based, Homo sapiens; method in brief: as §1
[12] = Range is evaluated. (Highest IC50/Lowest IC50); format: functional
Mus musculus [13] = test: Compound was evaluated for antitumor activity (T/C) in HT1376 carcinoma Xenograft, at a dosage 17.5 mg/kg on day 28; format: functional, organism-based; parameters: dose 17.5 mg/kg
Method in brief: (§3)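 Subcutaneous HT1376 xenografts in nude mice, 6 per treated group and 10 controls. Intraperitoneal dosing as suspensions in 0.5% carboxymethylcellulose/0.9% saline on days 0, 7, 14, 21; tumors measured weekly to day 28. T/C = RTV of treated group / RTV of untreated control group; significance by t-test at the 5% level.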

Mus musculus [14] = test: Compound was evaluated for antitumor activity (RTV) in HT1376 carcinoma Xenograft, at a dosage 35 mg/kg on day 21; format: functional, organism-based; parameters: dose 35 mg/kg
Method in brief: (§4)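 HT1376 tumor fragments implanted subcutaneously in nude mice flanks; mice with established palpable tumors randomized into groups of 6 (controls 10). Compounds given intraperitoneally as suspensions in 0.5% carboxymethylcellulose in 0.9% saline, on days 0, 7, 14 and 21. Tumor dimensions on days 0, 7, 14, 21, 28. RTV = 100(mean tumor volume at assessment)/(mean start volume).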

Mus musculus [15] = test: Compound was evaluated for antitumor activity (T/C) in HT1376 carcinoma Xenograft, at a dosage 35 mg/kg on day 28; format: functional, organism-based; parameters: dose 35 mg/kg
Method in brief: (§5)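 Nude mice carrying subcutaneous flank HT1376 fragments; treatment began once tumors were established and palpable, randomized into groups of 6 treated and 10 control mice. Dosing was ip as a suspension in 0.5% carboxymethylcellulose in 0.9% saline on days 0, 7, 14 and 21, at the MTD and two 2-fold dilutions. Tumors were measured on days 0-28. RTV = 100(mean volume at assessment)/(mean start volume); T/C = treated RTV/control RTV.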

Mus musculus [16] = test: Compound was evaluated for antitumor activity (RTV) in HT1376 carcinoma Xenograft, at a dosage 17.5 mg/kg on day 21; format: functional, organism-based; parameters: dose 17.5 mg/kg; method in brief: as §4
Mus musculus [17] = test: Compound was evaluated for antitumor activity (T/C) in HT1376 carcinoma Xenograft, at a dosage 8.75 mg/kg on day 14; format: functional, organism-based; parameters: dose 8.75 mg/kg; method in brief: as §5
Mus musculus [18] = test: Compound was evaluated for antitumor activity (RTV) in HT1376 carcinoma Xenograft, at a dosage 8.75 mg/kg on day 28; format: functional, organism-based; parameters: dose 8.75 mg/kg; method in brief: as §4
Mus musculus [19] = test: Compound was evaluated for antitumor activity (T/C) in HT1376 carcinoma Xenograft, at a dosage 17.5 mg/kg on day 7; format: functional, organism-based; parameters: dose 17.5 mg/kg; method in brief: as §3
Mus musculus [20] = test: Compound was evaluated for antitumor activity (T/C) in HT1376 carcinoma Xenograft, at a dosage 35 mg/kg on day 14; format: functional, organism-based; parameters: dose 35 mg/kg; method in brief: as §5
Mus musculus [21] = test: Compound was evaluated for antitumor activity (T/C) in HT1376 carcinoma Xenograft, at a dosage 35 mg/kg on day 21; format: functional, organism-based; parameters: dose 35 mg/kg; method in brief: as §5
Mus musculus [22] = test: Compound was evaluated for antitumor activity (RTV) in HT1376 carcinoma Xenograft, at a dosage 17.5 mg/kg on day 7; format: functional, organism-based; parameters: dose 17.5 mg/kg; method in brief: as §4
Mus musculus [23] = test: Compound was evaluated for antitumor activity (RTV) in HT1376 carcinoma Xenograft, at a dosage 35 mg/kg on day 28; format: functional, organism-based; parameters: dose 35 mg/kg; method in brief: as §4
Mus musculus [24] = test: Compound was evaluated for antitumor activity (RTV) in HT1376 carcinoma Xenograft, at a dosage 8.75 mg/kg on day 7; format: functional, organism-based; parameters: dose 8.75 mg/kg; method in brief: as §4
Mus musculus [25] = test: Compound was evaluated for antitumor activity (T/C) in HT1376 carcinoma Xenograft, at a dosage 35 mg/kg on day 7; format: functional, organism-based; parameters: dose 35 mg/kg; method in brief: as §5
Mus musculus [26] = test: Compound was evaluated for antitumor activity (RTV) in HT1376 carcinoma Xenograft, at a dosage 17.5 mg/kg on day 14; format: functional, organism-based; parameters: dose 17.5 mg/kg; method in brief: as §4
Mus musculus [27] = test: Compound was evaluated for antitumor activity (T/C) in HT1376 carcinoma Xenograft, at a dosage 8.75 mg/kg on day 7; format: functional, organism-based; parameters: dose 8.75 mg/kg; method in brief: as §5
Mus musculus [28] = test: Compound was evaluated for antitumor activity (RTV) in HT1376 carcinoma Xenograft, at a dosage 35 mg/kg on day 14; format: functional, organism-based; parameters: dose 35 mg/kg; method in brief: as §4
Mus musculus [29] = test: Compound was evaluated for antitumor activity (RTV) in HT1376 carcinoma Xenograft, at a dosage 35 mg/kg on day 7; format: functional, organism-based; parameters: dose 35 mg/kg; method in brief: as §4
Mus musculus [30] = test: Compound was evaluated for antitumor activity (T/C) in HT1376 carcinoma Xenograft, at a dosage 17.5 mg/kg on day 14; format: functional, organism-based; parameters: dose 17.5 mg/kg; method in brief: as §3
Mus musculus [31] = test: Compound was evaluated for antitumor activity (T/C) in HT1376 carcinoma Xenograft, at a dosage 17.5 mg/kg on day 21; format: functional, organism-based; parameters: dose 17.5 mg/kg; method in brief: as §3
Mus musculus [32] = test: Compound was evaluated for antitumor activity (T/C) in HT1376 carcinoma Xenograft, at a dosage 8.75 mg/kg on day 21; format: functional, organism-based; parameters: dose 8.75 mg/kg; method in brief: as §5
Mus musculus [33] = test: Compound was evaluated for antitumor activity (RTV) in HT1376 carcinoma Xenograft, at a dosage 8.75 mg/kg on day 21; format: functional, organism-based; parameters: dose 8.75 mg/kg; method in brief: as §4
Mus musculus [34] = test: Compound was evaluated for antitumor activity (T/C) in HT1376 carcinoma Xenograft, at a dosage 8.75 mg/kg on day 28; format: functional, organism-based; parameters: dose 8.75 mg/kg; method in brief: as §5
Mus musculus [35] = test: Compound was evaluated for antitumor activity (RTV) in HT1376 carcinoma Xenograft, at a dosage 8.75 mg/kg on day 14; format: functional, organism-based; parameters: dose 8.75 mg/kg; method in brief: as §4
Mus musculus [36] = test: Compound was evaluated for antitumor activity (RTV) in HT1376 carcinoma Xenograft, at a dosage 17.5 mg/kg on day 28; format: functional, organism-based; parameters: dose 17.5 mg/kg; method in brief: as §4

IC50 (SK-OV-3 [1]): 13 µM
IC50 (A2780 [3]): 3500 nM
IC50 (SK-OV-3 [4]): 107 µM
IC50 (A2780 [5]): 35 µM
Solubility [6]: > 5.23 mM
Solubility [7]: > 5.28 mM
IC50 (SW-620 [8]): 281 µM
IC50 (HT-29): 67 µM
IC50 (HT-1376): 13 µM
Substance: Acetato[2-(dimethylamino)methyl]phenyl-C,N]gold-(III)
IC50 (HX62 cell line): 34 µM
IC50 (SW 1116): 238 µM
IC50 (CH1 [2]): 11 µM
IC50 (CH1 [9]): 12 µM
IC50 (ZR-75-1): 45 µM

IC50 (SK-OV-3 [1]): 11 µM
IC50 (A2780 [3]): 2700 nM
IC50 (SK-OV-3 [4]): 30 µM
IC50 (A2780 [5]): 16 µM
Solubility [6]: 3.58 mM
Solubility [7]: 3.57 mM
IC50 (HT-29): 36 µM
IC50 (SW-620 [10]): 67 µM
IC50 (HT-1376): 11 µM
Substance: Malonato[2-(dimethylamino)methyl]phenyl-C,N]gold-(III) [listing 1 of 2 here]
IC50 (HX62 cell line): 27 µM
IC50 (SW 1116): 80 µM
IC50 (CH1 [2]): 2.7 µM
IC50 (CH1 [9]): 3.3 µM
IC50 (ZR-75-1): 36 µM

IC50 (SK-OV-3 [11]): 20 µM
IC50 (A2780 [3]): 2000 nM
IC50 (SK-OV-3 [4]): 39 µM
IC50 (A2780 [5]): 26 µM
Solubility [6]: 0.13 mM
Solubility [7]: 0.78 mM
IC50 (HT-29): 25 µM
IC50 (SW-620 [10]): 51 µM
IC50 (HT-1376): 6.7 µM
Substance: Bis(thiocyanato)[2-(dimethylamino)methyl]phenyl-C,N]gold-(III) [listing 1 of 2 here]
IC50 (HX62 cell line): 31 µM
IC50 (SW 1116): 47 µM
IC50 (CH1 [2]): 10 µM
IC50 (CH1 [9]): 11 µM
IC50 (ZR-75-1): 34 µM

Substance: Bis(thiocyanato)[2-(dimethylamino)methyl]phenyl-C,N]gold-(III) [listing 2 of 2 here]
Range [12]: 7.6 and 19.5

Substance: Dichloro[2-(dimethylamino)methyl]phenyl-C,N]gold-(III)
Range [12]: 4.6 and 13.3

Substance: Malonato[2-(dimethylamino)methyl]phenyl-C,N]gold-(III) [listing 2 of 2 here]
T/C (Mus musculus [13]): 0.76
RTV (Mus musculus [14]): 488
T/C (Mus musculus [15]): 0.77
RTV (Mus musculus [16]): 699
Range [12]: 7.3 and 11.1
T/C (Mus musculus [17]): 1
RTV (Mus musculus [18]): 1230
T/C (Mus musculus [19]): 1.01
T/C (Mus musculus [20]): 0.57
T/C (Mus musculus [21]): 0.58
RTV (Mus musculus [22]): 266
RTV (Mus musculus [23]): 816
RTV (Mus musculus [24]): 264
T/C (Mus musculus [25]): 0.8
RTV (Mus musculus [26]): 451
T/C (Mus musculus [27]): 1
RTV (Mus musculus [28]): 292
RTV (Mus musculus [29]): 210
T/C (Mus musculus [30]): 0.88
T/C (Mus musculus [31]): 0.83
T/C (Mus musculus [32]): 1.06
RTV (Mus musculus [33]): 894
T/C (Mus musculus [34]): 1.17
RTV (Mus musculus [35]): 513
RTV (Mus musculus [36]): 802
